Source: PubChem BioAssay
Activity calls are given as the source filed them.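 How the source made its calls: active means primary screen active whose calcium signal fell more than 3 SD beyond the full-serotonin control mean in both duplicate plates; inactive means the rest.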

Test: calcium flux inhibitors in TRPC4/5HT1a cells, confirmation, counter-screen for TRPC4 inhibitor project, cell-based, second counter screen, HEK293 TRPC4/5HT1a, Fluo-4 (AID 434978);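 further: serotonin given first at submaximal then at maximal dose after compound preincubation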
Conditions: Fluo-4 calcium flux, at 10 µM, serotonin added to trigger calcium flux
Method in brief: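 Test system: HEK293 cells stably co-expressing TRPC4 channel and 5HT1a serotonin receptor / Schedule: three 110 s phases (compound, two serotonin additions) / Measured by: kinetic Fluo-4 fluorescence readout of calcium flux / Benchmarks: maximal serotonin stimulation controls / Repeats: duplicate plates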

SMILES	outcome
CN1CCC(CNC(=O)Nc2ccccc2)(c2ccccc2)CC1	inactive
Cc1ccc(C)c(OCCCCCn2ccnc2)c1	inactive
CN(C)C(CNC(=O)c1ccc2ccccc2n1)c1ccccc1 (stereo not drawn)	inactive
CCn1cc(CN2CCC(n3nccc3NC(=O)CCOc3ccccc3)CC2)cn1	inactive
CCOC(=O)C1(CCOc2ccccc2)CCN(Cc2cnc(C)s2)CC1	inactive
CCN1CCN(c2ccc(S(=O)(=O)N3CCOCC3)cc2NC(=O)C(C)Oc2cccc(Cl)c2)CC1 (stereo not drawn)	inactive
CN(CCc1nc2ccc(Cl)cc2[nH]1)Cc1nc(CC2CC2)no1	inactive
COc1ccccc1CCC(=O)Nc1cc(S(=O)(=O)N2CCCCC2)ccc1N1CCN(C)CC1	inactive
CCCCC(=O)NNC(=S)NC(=O)c1ccc(C)cc1	inactive
Cc1ccc(C2N(c3ccc(Cl)c(Cl)c3)C(=O)C3CCCN32)o1 (stereo not drawn)	inactive
COc1ccccc1N1CCN(C(c2cccs2)C(C)NC(=O)c2cccs2)CC1 (stereo not drawn)	inactive
O=C(Nc1nnc(-c2ccccc2Cl)o1)c1nc2ccccc2s1	inactive
CCOC(=O)C1(CC2CCCCO2)CCN(Cc2c(C)cc(C)cc2-n2cccn2)CC1 (stereo not drawn)	inactive
Cc1ccccc1OCC(=O)NNC(=S)NC(=O)c1ccco1	inactive
Cc1ccc(C2(O)CN(c3ccccc3C)C3=[N+]2CCS3)cc1 (stereo not drawn)	inactive
Cc1ccccc1C(=O)NNC(=S)NC(=O)c1ccccc1	inactive
Cc1ccc(C(=O)NC(=S)NNC(=O)c2ccccc2)cc1	inactive
Fc1ccc(-c2nnc(CN3CCN(c4ncc(C(F)(F)F)cc4Cl)CC3)o2)cc1	inactive
